Published values gathered from unrelated publications.
Each line is one published result; the experiments were not run side by side.
Medium: plasma

COc1cc(C(=O)NC2CCN(C)CC2)c(F)cc1Nc1ncc(C(F)(F)F)c(Oc2cccc3c2C(=O)N(C)C3)n1
AUC (human; oral, 300 mg, multiple doses, once daily, steady state, patients): 79.6 µM·h

CO[C@H]1CC[C@H](N2C(=O)CNc3ncc(-c4ccc(C(C)(C)O)nc4)nc32)CC1
AUC(0-inf) (human; oral, 45 mg, patients): 1690 ng·h/mL

CC(C)(O)c1ccccc1-c1ccc2[nH]c(/C=C/c3ccc(C(F)(F)F)cc3)nc2c1
AUC(0-t) (male human; oral, 30 mg, single dose, fasted, healthy volunteers): 5160 ng·h/mL

CC(C)n1cc(C#N)c2cc(-n3cc(C(=O)O)cn3)ccc21
AUC(0-t) (human; oral, 200 mg, single dose, fasted, healthy volunteers): 43900 ng·h/mL

Cc1ccc(C(=O)N(CCCN)[C@@H](c2oc3cc(Cl)ccc3c(=O)c2Cc2ccccc2)C(C)C)cc1
AUC (human; intravenous, 4 mg/m², single dose, patients, infusion): 5160 ng·h/mL

CCc1nc2c(C)cc(N3CCN(CC(=O)N4CC(O)C4)CC3)cn2c1N(C)c1nc(-c2ccc(F)cc2)c(C#N)s1
AUC(0-inf) (human; oral, 150 mg, single dose, fed, healthy volunteers): 6700 ng·h/mL

COc1cc(C(=O)NC2CCN(C)CC2)c(F)cc1Nc1ncc(C(F)(F)F)c(Oc2cccc3c2C(=O)N(C)C3)n1
AUC (human; oral, 200 mg, multiple doses, once daily, steady state, patients): 43.7 µM·h

COc1ccc([C@@H]2CN(C(=O)[C@@H](O)CO)C[C@@]2(C)[C@@H](C)O)cc1OC1CN(c2ccc(C)cn2)C1
AUC(0-inf) (human; oral, 1.5 mg, single dose, healthy volunteers): 524 ng·h/mL

Cn1cc(-c2ccc(S(=O)(=O)[C@@H]3C[C@@H](C(=O)NC4(C#N)CC4)N(C(=O)C4(C(F)(F)F)CC4)C3)c(C(F)(F)F)c2)cn1
AUC(0-inf) (human; oral, 300 mg, single dose, fasted, healthy volunteers): 21000 ng·h/mL

Cn1c(=O)oc2ccc(-c3ccc(C[C@@H](C#N)NC(=O)[C@@H]4CNCCCO4)cc3)cc21
AUC (male human; oral, 15 mg, single dose, healthy volunteers): 4.17 µM·h
